The structures appear in SMILES notation. Active and inactive are the calls of the source.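 The calls were made as follows: active = at least 4-fold drop in recombinant frequency versus the solvent-only control; inactive = the rest.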

The assay concerns E. coli recBCD-deleted + H. pylori AddAB/RecA, Hfr recombinant frequency. The experiment in a line: Hfr recombinant frequency reduction – colony formation, p(addAB), p(recA), 20 µM, counter-screen for AddAB inhibitor project, late-stage follow-up (AID 623956). Conditions: at 20 µM; stronger effect = higher value. The gist of the method: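 Assay system: recBCD-deleted E. coli recipient carrying H. pylori addAB and recA plasmids; Compound dosing: single 20 µM compound dose, DMSO vehicle; Schedule: compound exposure 1.5 h total, including 30 min mating; Technique: colony counts on selective and non-selective plates; Read-out basis: viability-corrected recombinant frequency drop relative to DMSO.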
As for `Cc1ccc2nc(/C(C#N)=C\c3ccc([N+](=O)[O-])o3)[nH]c2c1`, the fold reduction is 1 (inactive).

Regarding `O=C(Nc1cccc(NC(=O)c2ccccc2Cl)c1)c1ccc([N+](=O)[O-])o1`, the fold reduction is 0.8 (inactive).

As for `O=C(NCc1cccnc1)c1ccc([N+](=O)[O-])o1`, the fold reduction is 0.8 (inactive). The result for `CCn1cc(C(=O)O)c(=O)c2cnc(N3CCN(C(=S)Nc4ccccc4C(F)(F)F)CC3)nc21` reads 5; that for `C=CCn1c(Sc2ncc([N+](=O)[O-])s2)n[nH]c1=O`, 1.1 (inactive). The result for `CC(=O)Nc1ccc2nc(NC(=O)c3ccc([N+](=O)[O-])o3)sc2c1` reads 1.1 (inactive); that for `NC(=O)c1ccsc1NC(=O)COC(=O)c1ccc([N+](=O)[O-])o1`, 1.1 (inactive). The result for `O=C(Nc1ccc(N2CCOCC2)cc1)c1ccc([N+](=O)[O-])o1` reads 0.8 (inactive); that for `O=C(OCC(=O)c1cccs1)c1ccc([N+](=O)[O-])o1`, 0.9 (inactive).

Regarding `O=C(Nc1ncccn1)c1ccc([N+](=O)[O-])o1`, the fold reduction is 0.9 (inactive). As to `Cc1cccnc1NC(=O)c1ccc([N+](=O)[O-])o1`, the fold reduction was 0.8 (inactive).

The record behind these values is PubChem BioAssay AID623956 (The Scripps Research Institute Molecular Screening Center, 2012).
